Test results: ChEMBL document CHEMBL4261531, “Synthesis of thioether andrographolide derivatives and their inhibitory effect against cancer cells” (Medchemcomm, 2017)

Legend:
[1] = test system: PC-3; test: Growth inhibition of human PC3 cells after 48 hrs by MTT assay; type: functional, cell-based; settings: PC-3, 48 h
Procedure, shortened: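 PC-3 human prostate cancer cells exposed to compounds, with viability read by MTT assay; taxol served as the positive control.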

[2] = test system: Vero; test: Cytotoxicity against African green monkey Vero cells at 100 uM after 48 hrs by MTT assay; type: cell-based; settings: chlorocebus sabaeus
[3] = test system: A549; test: Growth inhibition of human A549 cells after 48 hrs by MTT assay; type: functional, cell-based; settings: A549, 48 h
[4] = test system: MCF7; test: Growth inhibition of human MCF7 cells after 48 hrs by MTT assay; type: functional, cell-based; settings: MCF7, 48 h
[5] = test system: MDA-MB-231; test: Growth inhibition of human MDA-MB-231 cells after 48 hrs by MTT assay; type: functional, cell-based; settings: MDA-MB-231, 48 h

IC50 [1] | Structure (SMILES) | also measured
9 µM | C=C1CC[C@@H]2[C@]3(C)COC(C)(C)O[C@@H]3CC[C@@]2(C)[C@@H]1C/C=C1/C(=O)OC[C@H]1OC(=O)CCCSc1cccs1 | Activity [2]: Non-Toxic; IC50 [3]: 25 µM; IC50 [4]: 0.7 µM; IC50 [5]: 10 µM
14 µM | C=C1CC[C@@H]2[C@]3(C)COC(C)(C)O[C@@H]3CC[C@@]2(C)[C@@H]1C/C=C1/C(=O)OC[C@H]1OC(=O)CCCSc1ccc(C)cc1 | 
7 µM | C=C1CC[C@@H]2[C@]3(C)COC(C)(C)O[C@@H]3CC[C@@]2(C)[C@@H]1CC(Sc1ncccn1)C1=CCOC1=O (some centres undefined) | Activity [2]: Non-Toxic; IC50 [3]: 20 µM; IC50 [4]: 7 µM; IC50 [5]: 9 µM
15 µM | C=C1CC[C@@H]2[C@](C)(CO)[C@H](O)CC[C@@]2(C)[C@@H]1CC(Sc1cccs1)C1=CCOC1=O (some centres undefined) | 
7 µM | C=C1CC[C@@H]2[C@](C)(CO)[C@H](O)CC[C@@]2(C)[C@@H]1CC(Sc1ncccn1)C1=CCOC1=O (some centres undefined) | Activity [2]: Non-Toxic; IC50 [3]: 9 µM; IC50 [4]: 23 µM; IC50 [5]: 16 µM
12 µM | C=C1CC[C@@H]2[C@]3(C)COC(C)(C)O[C@@H]3CC[C@@]2(C)[C@@H]1CC(Sc1ccc([N+](=O)[O-])cc1)C1=CCOC1=O (some centres undefined) | 
15 µM | C=C1CC[C@@H]2[C@](C)(CO)[C@H](O)CC[C@@]2(C)[C@@H]1CC(Sc1ccc(OC)cc1)C1=CCOC1=O (some centres undefined) | 
17 µM | C=C1CC[C@@H]2[C@](C)(CO)[C@H](O)CC[C@@]2(C)[C@@H]1C/C=C1/C(=O)OC[C@H]1OC(=O)CSc1ccc([N+](=O)[O-])cc1 | 
17 µM | C=C1CC[C@@H]2[C@]3(C)COC(C)(C)O[C@@H]3CC[C@@]2(C)[C@@H]1C/C=C1/C(=O)OC[C@H]1OC(=O)CCCSc1ccc([N+](=O)[O-])cc1 | 
18 µM | C=C1CC[C@@H]2[C@](C)(CO)[C@H](O)CC[C@@]2(C)[C@@H]1CC(Sc1ccccn1)C1=CCOC1=O (some centres undefined) | 
9 µM | C=C1CC[C@@H]2[C@]3(C)COC(C)(C)O[C@@H]3CC[C@@]2(C)[C@@H]1C/C=C1/C(=O)OC[C@H]1OC(=O)CSc1ccc([N+](=O)[O-])cc1 | Activity [2]: Non-Toxic; IC50 [3]: 11 µM; IC50 [4]: 10 µM; IC50 [5]: 19 µM
14 µM | C=C1CC[C@@H]2[C@](C)(CO)[C@H](O)CC[C@@]2(C)C1C/C=C1/C(=O)OC[C@H]1OC(=O)CCCSc1ccccn1 (single isomer, unassigned) | 
7 µM | CC(=O)O[C@H]1C(=O)[C@@]2(C)[C@H]([C@H](OC(=O)c3ccccc3)[C@]3(O)C[C@H](OC(=O)[C@H](O)[C@@H](NC(=O)c4ccccc4)c4ccccc4)C(C)=C1C3(C)C)[C@]1(OC(C)=O)CO[C@@H]1C[C@@H]2O [PACLITAXEL] | 

The remaining lines, values behind:

Structure (SMILES) | IC50 [1] | also measured
C=C1CC[C@@H]2[C@](C)(CO)[C@H](O)CC[C@@]2(C)[C@@H]1CC(Sc1ccc(C)cc1)C1=CCOC1=O (some centres undefined) | 29 µM | 
C=C1CC[C@@H]2[C@]3(C)COC(C)(C)O[C@@H]3CC[C@@]2(C)[C@@H]1C/C=C1/C(=O)OC[C@H]1OC(=O)CCCSc1ccccn1 | 9 µM | Activity [2]: Non-Toxic; IC50 [3]: 23 µM; IC50 [4]: 0.6 µM; IC50 [5]: 6 µM
C=C1CC[C@@H]2[C@](C)(CO)[C@H](O)CC[C@@]2(C)[C@@H]1C/C=C1/C(=O)OC[C@H]1OC(=O)CSc1ccc(C)cc1 | 27 µM | 
C=C1CC[C@@H]2[C@]3(C)COC(C)(C)O[C@@H]3CC[C@@]2(C)[C@@H]1C[C@@H](Sc1cccs1)C1=CCOC1=O | 20 µM | 
C=C1CC[C@@H]2[C@]3(C)COC(C)(C)O[C@@H]3CC[C@@]2(C)[C@@H]1CC(Sc1ccccc1)C1=CCOC1=O (some centres undefined) | 12 µM | 
C=C1CC[C@@H]2[C@](C)(CO)[C@H](O)CC[C@@]2(C)[C@@H]1CC(Sc1ccc([N+](=O)[O-])cc1)C1=CCOC1=O (some centres undefined) | 17 µM | 
C=C1CC[C@@H]2[C@]3(C)COC(C)(C)O[C@@H]3CC[C@@]2(C)[C@@H]1C/C=C1/C(=O)OC[C@H]1OC(=O)CCCSc1ccc(F)cc1 | 13 µM | 
C=C1CC[C@@H]2[C@]3(C)COC(C)(C)O[C@@H]3CC[C@@]2(C)[C@@H]1C/C=C1/C(=O)OC[C@H]1OC(=O)CSc1cccs1 | 15 µM | 
C=C1CC[C@@H]2[C@](C)(CO)[C@H](O)CC[C@@]2(C)[C@@H]1CC(Sc1nccs1)C1=CCOC1=O (some centres undefined) | 14 µM | 
C=C1CC[C@@H]2[C@]3(C)COC(C)(C)O[C@@H]3CC[C@@]2(C)[C@@H]1C/C=C1/C(=O)OC[C@H]1OC(=O)CCCSc1ccc(OC)cc1 | 18 µM | 
C=C1CC[C@@H]2[C@]3(C)COC(C)(C)O[C@@H]3CC[C@@]2(C)[C@@H]1CC(Sc1ccc(F)cc1)C1=CCOC1=O (some centres undefined) | 13 µM | 
C=C1CC[C@@H]2[C@]3(C)COC(C)(C)O[C@@H]3CC[C@@]2(C)[C@@H]1CC(Sc1ccc(C)cc1)C1=CCOC1=O (some centres undefined) | 23 µM | 
C=C1CC[C@@H]2[C@]3(C)COC(C)(C)O[C@@H]3CC[C@@]2(C)[C@@H]1C/C=C1/C(=O)OC[C@H]1OC(=O)CSc1ccc(C)cc1 | 11 µM | 
C=C1CC[C@@H]2[C@](C)(CO)[C@H](O)CC[C@@]2(C)[C@@H]1C/C=C1/C(=O)OC[C@H]1OC(=O)CSc1ccc(F)cc1 | 14 µM | 
C=C1CC[C@@H]2[C@]3(C)COC(C)(C)O[C@@H]3CC[C@@]2(C)[C@@H]1C[C@H](Sc1cccs1)C1=CCOC1=O | 9 µM | Activity [2]: Non-Toxic; IC50 [3]: 20 µM; IC50 [4]: 5 µM; IC50 [5]: 8 µM
C=C1CC[C@@H]2[C@](C)(CO)[C@H](O)CC[C@@]2(C)[C@@H]1CC(Sc1ccccc1)C1=CCOC1=O (some centres undefined) | 14 µM | 
C=C1CC[C@@H]2[C@]3(C)COC(C)(C)O[C@@H]3CC[C@@]2(C)[C@@H]1CC(Sc1nccs1)C1=CCOC1=O (some centres undefined) | 10 µM | Activity [2]: Non-Toxic; IC50 [3]: 31 µM; IC50 [4]: 3 µM; IC50 [5]: 12 µM
C=C1CC[C@@H]2[C@]3(C)COC(C)(C)O[C@@H]3CC[C@@]2(C)[C@@H]1CC(Sc1ccc(OC)cc1)C1=CCOC1=O (some centres undefined) | 17 µM | 
C=C1CC[C@@H]2[C@](C)(CO)[C@H](O)CC[C@@]2(C)[C@@H]1CC(Sc1ccc(F)cc1)C1=CCOC1=O (some centres undefined) | 16 µM | 
C=C1CC[C@@H]2[C@](C)(CO)[C@H](O)CC[C@@]2(C)[C@@H]1C/C=C1/C(=O)OCC1OC(=O)CSc1ccc(F)cc1 (some centres undefined) | 13 µM | 
C=C1CC[C@@H]2[C@](C)(CO)[C@H](O)CC[C@@]2(C)[C@@H]1C/C=C1/C(=O)OC[C@H]1OC(=O)CSc1cccs1 | 18 µM | 
C=C1CC[C@@H]2[C@]3(C)COC(C)(C)O[C@@H]3CC[C@@]2(C)[C@@H]1CC(Sc1ccccn1)C1=CCOC1=O (some centres undefined) | 14 µM | 
C=C1CC[C@@H]2[C@](C)(CO)[C@H](O)CC[C@@]2(C)C1C/C=C1/C(=O)OC[C@H]1OC(=O)CCCSc1cccs1 (single isomer, unassigned) | 16 µM | 
C=C1CC[C@@H]2[C@](C)(CO)[C@H](O)CC[C@@]2(C)C1C/C=C1/C(=O)OC[C@H]1OC(=O)CCCSc1ccc(C)cc1 (single isomer, unassigned) | 16 µM | 
C=C1CC[C@@H]2[C@](C)(CO)[C@H](O)CC[C@@]2(C)C1C/C=C1/C(=O)OC[C@H]1OC(=O)CCCSc1ccc(F)cc1 (single isomer, unassigned) | 12 µM | 
C=C1CC[C@@H]2[C@](C)(CO)[C@H](O)CC[C@@]2(C)C1C/C=C1/C(=O)OC[C@H]1OC(=O)CCCSc1ccc(OC)cc1 (single isomer, unassigned) | 19 µM | 
C=C1CC[C@@H]2[C@](C)(CO)[C@H](O)CC[C@@]2(C)C1C/C=C1/C(=O)OC[C@H]1OC(=O)CCCSc1ccc([N+](=O)[O-])cc1 (single isomer, unassigned) | 17 µM | 
C=C1CC[C@@H]2[C@](C)(CO)[C@H](O)CC[C@@]2(C)[C@@H]1C/C=C1/C(=O)OC[C@H]1O [ANDROGRAPHOLIDE] | 30 µM | 
